Data on 4 compounds can be found in ChEMBL document CHEMBL1151705, “Novel azalides derived from 16-membered macrolides. Part II: Isolation of the linear 9-formylcarboxylic acid and its sequential macrocyclization with an amino alcohol or an azidoamine” (2008).

≈ marks a conversion by molar mass, not a printed value.

Holding throughout (type): functional
Test [1] has as its system Haemophilus influenzae. Description: Antimicrobial activity against drug-susceptible Haemophilus influenzae 4 after 20 hrs by agar dilution method. In short, it runs like this:
(§1)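 Streptococci, H. influenzae and M. catarrhalis were precultured on blood agar plates. Suspensions of about 10⁶ CFU/ml were inoculated onto sensitivity disk agar supplemented with 5% horse blood and incubated at 37 °C for 20 h. MIC was read as the lowest drug concentration with no visible growth.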
On the technique in general: Agar dilution tests growth on a series of plates holding different concentrations.

Test [2] relates to Streptococcus pneumoniae. Kind of test: Antimicrobial activity against Streptococcus pneumoniae 7 expressing inducible ermB after 20 hrs by agar dilution method. The essentials: as §1
Test [3] has as its system Streptococcus pneumoniae. Description: Antimicrobial activity against drug-susceptible Streptococcus pneumoniae DP1 Type1 after 20 hrs by agar dilution method. The essentials:
as §1

For test [4], the system named is Staphylococcus aureus. Description: Antimicrobial activity against drug-susceptible Staphylococcus aureus 209P JC-1 after 20 hrs by agar dilution method. The essentials:
(§2)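 Agar dilution MIC. S. aureus seed culture was grown in sensitivity test broth. Cell suspension (about 10⁶ CFU/ml) was inoculated onto sensitivity disk agar with 5% horse blood and incubated at 37 °C for 20 h. MIC was the lowest drug concentration that prevented visible growth.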

In test [5] the test system is Streptococcus pneumoniae. Kind of test: Antimicrobial activity against Streptococcus pneumoniae 9 expressing mefA after 20 hrs by agar dilution method. In short, it runs like this: as §1
Test [6] relates to Streptococcus pneumoniae. Description: Antimicrobial activity against drug-susceptible Streptococcus pneumoniae 2 after 20 hrs by agar dilution method. The essentials:
as §1

The test system of test [7] is Haemophilus influenzae. Description: Antimicrobial activity against drug-susceptible Haemophilus influenzae 1 after 20 hrs by agar dilution method. In short, it runs like this: as §1
For test [8], the system named is Haemophilus influenzae. Description: Antimicrobial activity against drug-susceptible Haemophilus influenzae 2 after 20 hrs by agar dilution method. The essentials:
as §1

The subject of test [9] is Moraxella catarrhalis. Description: Antimicrobial activity against drug-susceptible Moraxella catarrhalis 1 after 20 hrs by agar dilution method. The essentials: as §1
Test [10] has as its system Haemophilus influenzae. Kind of test: Antimicrobial activity against drug-susceptible Haemophilus influenzae 3 after 20 hrs by agar dilution method. In short, it runs like this: as §1
In test [11] the test system is Staphylococcus aureus. Description: Antimicrobial activity against drug-susceptible Staphylococcus aureus 3 after 20 hrs by agar dilution method. The essentials:
as §2

Test [12] has as its system Streptococcus pyogenes. Description: Antimicrobial activity against Streptococcus pyogenes 3 expressing mefA after 20 hrs by agar dilution method. In short, it runs like this:
as §1

Test [13] relates to Moraxella catarrhalis. Description: Antimicrobial activity against drug-susceptible Moraxella catarrhalis 2 after 20 hrs by agar dilution method. In short, it runs like this:
as §1

The test system of test [14] is Streptococcus pneumoniae. Description: Antimicrobial activity against Streptococcus pneumoniae 8 expressing inducible ermB after 20 hrs by agar dilution method. The essentials: as §1
In test [15] the test system is Staphylococcus aureus. Kind of test: Antimicrobial activity against drug-susceptible Staphylococcus aureus 2 after 20 hrs by agar dilution method. In short, it runs like this:
as §2

Test [16] has as its system Streptococcus pneumoniae. Description: Antimicrobial activity against drug-susceptible Streptococcus pneumoniae 3 after 20 hrs by agar dilution method. In short, it runs like this:
as §1

The test system of test [17] is Streptococcus pyogenes. Description: Antimicrobial activity against drug-susceptible Streptococcus pyogenes 1 after 20 hrs by agar dilution method. In short, it runs like this:
as §1

The subject of test [18] is Streptococcus pneumoniae. Description: Antimicrobial activity against Streptococcus pneumoniae 10 expressing mefA after 20 hrs by agar dilution method. In short, it runs like this: as §1
For test [19], the system named is Staphylococcus aureus. Kind of test: Antimicrobial activity against Staphylococcus aureus 5 expressing inducible ermB after 20 hrs by agar dilution method. In short, it runs like this: as §2
The subject of test [20] is Staphylococcus aureus. Description: Antimicrobial activity against Staphylococcus aureus 4 constitutively expressing ermA after 20 hrs by agar dilution method. In short, it runs like this:
as §2

Test [21] deals with Streptococcus pneumoniae. Description: Antimicrobial activity against Streptococcus pneumoniae 5 constitutively expressing ermB/mefA after 20 hrs by agar dilution method. To be noted: Streptococcus pneumoniae, 20 h; read-out: MIC. The essentials:
as §1

The test system of test [22] is Staphylococcus aureus. Kind of test: Antimicrobial activity against Staphylococcus aureus 6 expressing inducible ermB after 20 hrs by agar dilution method. The essentials:
as §2

For test [23], the system named is Streptococcus pyogenes. Description: Antimicrobial activity against Streptococcus pyogenes 2 constitutively expressing ermB after 20 hrs by agar dilution method. The essentials:
as §1

In test [24] the test system is Streptococcus pneumoniae. Description: Antimicrobial activity against Streptococcus pneumoniae 6 constitutively expressing ermB after 20 hrs by agar dilution method. The settings on record: Streptococcus pneumoniae, 20 h; read-out: MIC. The essentials:
as §1

The mark [25] stands for this setting: Haemophilus influenzae, 20 h, read-out: MIC.
Where [26] appears, read: Staphylococcus aureus, 20 h, read-out: MIC.
The mark [27] stands for this setting: Staphylococcus aureus, 209P, 20 h, read-out: MIC.
[28] abbreviates: Streptococcus pneumoniae, 20 h, read-out: MIC.
Setting [29] is: Moraxella catarrhalis, 20 h, read-out: MIC.
[30] abbreviates: Streptococcus pyogenes, 20 h, read-out: MIC.

`CCOC(=O)[C@H]1[C@H](C)O[C@@H](O[C@H]2[C@H](N(C)C)[C@@H](O)[C@H](O[C@H]3[C@@H](CC=O)C[C@@H](C)[C@@H](O)CN(C)CCC(CCCc4cnc5ccccc5c4)NC(=O)C[C@@H](OC(=O)CC)[C@@H]3OC)O[C@@H]2C)C[C@@]1(C)O` (stereo in doubt): the MIC is 16 µg/mL (≈ 16.4 µM) against Haemophilus influenzae [1]; 8 µg/mL (≈ 8.22 µM) in the test with Streptococcus pneumoniae [2]; 0.03 µg/mL (≈ 0.0308 µM) against Streptococcus pneumoniae [3]; 1 µg/mL (≈ 1.03 µM) against Staphylococcus aureus [4]; 0.06 µg/mL (≈ 0.0617 µM) in the test with Streptococcus pneumoniae [5]; 0.06 µg/mL (≈ 0.0617 µM) against Streptococcus pneumoniae [6]. The MIC in the test on Haemophilus influenzae [7] came out at 32 µg/mL (≈ 32.9 µM); in the test with Haemophilus influenzae [8] it was 2 µg/mL (≈ 2.06 µM); against Moraxella catarrhalis [9], 8 µg/mL (≈ 8.22 µM); with Haemophilus influenzae [10] it was 8 µg/mL (≈ 8.22 µM); in the test with Staphylococcus aureus [11] it was 0.5 µg/mL (≈ 0.514 µM); against Streptococcus pyogenes [12], 1 µg/mL (≈ 1.03 µM). The MIC worked out at 4 µg/mL (≈ 4.11 µM) with Moraxella catarrhalis [13]; 8 µg/mL (≈ 8.22 µM) in the test on Streptococcus pneumoniae [14]; 2 µg/mL (≈ 2.06 µM) in the test with Staphylococcus aureus [15]; 0.06 µg/mL (≈ 0.0617 µM) against Streptococcus pneumoniae [16]; 0.25 µg/mL (≈ 0.257 µM) in the test on Streptococcus pyogenes [17]; 0.06 µg/mL (≈ 0.0617 µM) in the test with Streptococcus pneumoniae [18].

`CCOC(=O)[C@H]1[C@H](C)O[C@@H](O[C@H]2[C@H](N(C)C)[C@@H](O)[C@H](O[C@H]3[C@@H](CC=O)C[C@@H](C)[C@@H](O)CN(CCCCc4ccccc4)CCC(C)NC(=O)C[C@@H](OC(=O)CC)[C@@H]3OC)O[C@@H]2C)C[C@@]1(C)OC(C)=O` (stereo in doubt; form 1): the MIC in the test with Haemophilus influenzae [1] (setting [25]) was found to be 4 µg/mL (≈ 4.09 µM); in the test with Staphylococcus aureus [19] (setting [26]) it was 0.25 µg/mL (≈ 0.256 µM); against Streptococcus pneumoniae [2] it was 128 µg/mL (≈ 131 µM); in the test on Streptococcus pneumoniae [3], 0.06 µg/mL (≈ 0.0613 µM); in the test on Staphylococcus aureus [4] (setting [27]) it was 0.25 µg/mL (≈ 0.256 µM); in the test with Streptococcus pneumoniae [5] (setting [28]), 0.25 µg/mL (≈ 0.256 µM). The MIC with Streptococcus pneumoniae [6] (setting [28]) was 0.13 µg/mL (≈ 0.133 µM); in the test on Haemophilus influenzae [7] (setting [25]), 16 µg/mL (≈ 16.4 µM); in the test on Haemophilus influenzae [8] (setting [25]), 1 µg/mL (≈ 1.02 µM); in the test with Moraxella catarrhalis [9] (setting [29]), 0.13 µg/mL (≈ 0.133 µM); in the test on Staphylococcus aureus [20], above 128 µg/mL; in the test with Haemophilus influenzae [10] (setting [25]) it was 4 µg/mL (≈ 4.09 µM). Also, the MIC was above 128 µg/mL in the test on Streptococcus pneumoniae [21]; 0.5 µg/mL (≈ 0.511 µM) in the test on Staphylococcus aureus [22]; 0.25 µg/mL (≈ 0.256 µM) with Staphylococcus aureus [11] (setting [26]); 0.25 µg/mL (≈ 0.256 µM) in the test on Streptococcus pyogenes [12] (setting [30]); 0.13 µg/mL (≈ 0.133 µM) in the test with Moraxella catarrhalis [13] (setting [29]); 128 µg/mL (≈ 131 µM) against Streptococcus pneumoniae [14]. In addition, the MIC is above 128 µg/mL against Streptococcus pyogenes [23]; 1 µg/mL (≈ 1.02 µM) in the test on Staphylococcus aureus [15] (setting [26]); above 128 µg/mL with Streptococcus pneumoniae [24]; 0.06 µg/mL (≈ 0.0613 µM) in the test with Streptococcus pyogenes [17] (setting [30]); 0.25 µg/mL (≈ 0.256 µM) in the test with Streptococcus pneumoniae [18] (setting [28]).

For the compound `CCOC(=O)[C@H]1[C@H](C)O[C@@H](O[C@H]2[C@H](N(C)C)[C@@H](O)[C@H](O[C@H]3[C@@H](CC=O)C[C@@H](C)[C@@H](O)CN(C)CCC(C/C=C/c4cnc5ccccc5c4)NC(=O)C[C@@H](OC(=O)CC)[C@@H]3OC)O[C@@H]2C)C[C@@]1(C)O` (stereo in doubt; form 2), the MIC was 32 µg/mL (≈ 32.9 µM) in the test with Haemophilus influenzae [1]; 1 µg/mL (≈ 1.03 µM) in the test on Staphylococcus aureus [19]; above 128 µg/mL in the test on Streptococcus pneumoniae [2]; 0.13 µg/mL (≈ 0.134 µM) against Streptococcus pneumoniae [3]; 1 µg/mL (≈ 1.03 µM) in the test on Staphylococcus aureus [4]; 0.5 µg/mL (≈ 0.515 µM) with Streptococcus pneumoniae [5]. For the same compound, the MIC was determined as 0.25 µg/mL (≈ 0.257 µM) against Streptococcus pneumoniae [6]; 64 µg/mL (≈ 65.9 µM) in the test on Haemophilus influenzae [7]; 4 µg/mL (≈ 4.12 µM) against Haemophilus influenzae [8]; 8 µg/mL (≈ 8.24 µM) with Moraxella catarrhalis [9]; 16 µg/mL (≈ 16.5 µM) against Haemophilus influenzae [10]; 0.5 µg/mL (≈ 0.515 µM) with Staphylococcus aureus [11]. The MIC with Streptococcus pyogenes [12] is 4 µg/mL (≈ 4.12 µM); with Moraxella catarrhalis [13], 4 µg/mL (≈ 4.12 µM); in the test on Streptococcus pneumoniae [14] it was above 128 µg/mL; against Staphylococcus aureus [15] it was 2 µg/mL (≈ 2.06 µM); against Streptococcus pneumoniae [16], 0.25 µg/mL (≈ 0.257 µM); in the test on Streptococcus pyogenes [17] it was 0.5 µg/mL (≈ 0.515 µM). The MIC against Streptococcus pneumoniae [18] was found to be 0.25 µg/mL (≈ 0.257 µM).

On to `CCC(=O)O[C@@H]1CC(=O)O[C@H](C)C/C=C/C=C/[C@H](OC(C)=O)[C@H](C)C[C@H](CC=O)[C@H](O[C@@H]2O[C@H](C)[C@@H](O[C@H]3C[C@@](C)(OC(C)=O)[C@@H](OC(=O)CC)[C@H](C)O3)[C@H](N(C)C)[C@H]2O)[C@H]1OC` [MIOCAMYCIN], for which the MIC stood at 16 µg/mL (≈ 17.8 µM) with Haemophilus influenzae [1] (setting [25]); 0.5 µg/mL (≈ 0.557 µM) with Staphylococcus aureus [19] (setting [26]); 64 µg/mL (≈ 71.3 µM) in the test with Streptococcus pneumoniae [2] (setting [28]); 0.25 µg/mL (≈ 0.278 µM) with Streptococcus pneumoniae [3] (setting [28]); 0.5 µg/mL (≈ 0.557 µM) with Staphylococcus aureus [4] (setting [27]); 0.5 µg/mL (≈ 0.557 µM) in the test with Streptococcus pneumoniae [5] (setting [28]). Also, the MIC in the test on Streptococcus pneumoniae [6] (setting [28]) is 0.5 µg/mL (≈ 0.557 µM); in the test on Haemophilus influenzae [7] (setting [25]), 64 µg/mL (≈ 71.3 µM); with Haemophilus influenzae [8] (setting [25]), 2 µg/mL (≈ 2.23 µM); in the test on Moraxella catarrhalis [9] (setting [29]), 1 µg/mL (≈ 1.11 µM); with Staphylococcus aureus [20] it was above 128 µg/mL; with Haemophilus influenzae [10] (setting [25]), 32 µg/mL (≈ 35.6 µM). Further, the MIC in the test on Streptococcus pneumoniae [21] is above 128 µg/mL; with Staphylococcus aureus [22], 1 µg/mL (≈ 1.11 µM); in the test with Staphylococcus aureus [11] (setting [26]) it was 0.5 µg/mL (≈ 0.557 µM); with Streptococcus pyogenes [12] (setting [30]), 0.5 µg/mL (≈ 0.557 µM); with Moraxella catarrhalis [13] (setting [29]), 2 µg/mL (≈ 2.23 µM); with Streptococcus pneumoniae [14] (setting [28]), 128 µg/mL (≈ 143 µM). The MIC in the test with Streptococcus pyogenes [23] was above 128 µg/mL; in the test with Staphylococcus aureus [15] (setting [26]), 1 µg/mL (≈ 1.11 µM); in the test on Streptococcus pneumoniae [24] it was above 128 µg/mL; with Streptococcus pyogenes [17] (setting [30]) it was 0.25 µg/mL (≈ 0.278 µM); in the test on Streptococcus pneumoniae [18] (setting [28]), 0.5 µg/mL (≈ 0.557 µM).
